Only a selection was taken, and hits are over-represented in it overall.
S1P4 ag = agonists of human S1P4 receptor. actives 0.35% (n = 220,000). activation, % at 4.98 µM. S1P4-expressing cell line, agonist reporter assay. O95977; in the data active means activation above about 11%;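 further: 0% = DMSO vehicle and 100% = reference agonist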
Target sequence (O95977 whole entry, looked up): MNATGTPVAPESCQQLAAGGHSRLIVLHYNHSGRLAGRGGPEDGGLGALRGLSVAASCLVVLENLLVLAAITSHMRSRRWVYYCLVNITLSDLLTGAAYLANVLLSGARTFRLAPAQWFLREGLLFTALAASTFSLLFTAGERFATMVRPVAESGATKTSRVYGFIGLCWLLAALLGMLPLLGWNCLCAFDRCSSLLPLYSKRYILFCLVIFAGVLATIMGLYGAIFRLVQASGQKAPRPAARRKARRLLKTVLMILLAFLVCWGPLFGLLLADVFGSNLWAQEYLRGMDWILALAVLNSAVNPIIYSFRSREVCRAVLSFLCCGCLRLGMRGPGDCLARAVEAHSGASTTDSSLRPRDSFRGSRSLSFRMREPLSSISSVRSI
S1P4 antagonist = antagonists of human S1P4 receptor; O95977; S1P4-expressing cells, antagonist mode, reporter read-out; inhibition, % at 4.98 µM; actives 0.26% (n = 220,000); AID 1510; in the data active means inhibition above about 29%;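 further: 0% = wells stimulated with agonist and 100% = vehicle wells without agonist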
L major viab = Leishmania major promastigote growth inhibition | Leishmania major promastigotes, resazurin fluorescence viability | actives 9% (n = 200,000) | inhibition, % at 10 µM | AID 1063; in the data active means inhibition above about 50%;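 further: promastigotes grown with compound for 44 hours at 28 °C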
MDM2 E3 inh = Mdm2 E3 ligase (human) inhibition; Q00987; cell-based MDM2 ubiquitination luciferase reporter, 2 h; 0 = plate control, 100 = twice control, blank-subtracted; signal enhancement, % at 5 µM; actives 0.11% (n = 210,000); AID 1230;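 active means signal enhancement of 30% or more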;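 further: luminescence tracks abundance of the self-degrading MDM2-luciferase fusion protein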
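Buffer or medium: Cells held in DMEM | Assay system: Stable mammalian line carrying autodegrading MDM2–luciferase fusion reporter | Quantity: 2000 cells/well | Times: 4 h settle plus 2 h compound, 37 °C | Doses: One concentration, 5 µM, with 0.2% DMSO | Technique: Luminescence with SteadyLite reagent, 15 min at room temperature | Benchmarks: Plate controls and plate blanks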
S1P3 antagonist = S1P3 (human) receptor antagonism. Q99500. CHO S1P3 NFAT-BLA reporter, FRET fluorescence, antagonist mode. inhibition, % at 4.98 µM. actives 0.27% (n = 170,000). AID 485;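 active means inhibition above the plate cutoff, the mean inhibition of test wells on that plate plus 3 SD, cut at about 28% in these data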;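 further: cells challenged with S1P at its EC80 of 0.8 µM; blue over green emission ratio from cleaved BLA substrate after 4 h stimulation; 0% = S1P-stimulated wells and 100% = unstimulated DMSO-only wells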
S1P4 ag conf = human S1P4 agonism, confirmation. S1P4 agonist cell-based reporter assay. shares compounds with S1P4 ag. actives 7% (n = 740). activation, % at 4.98 µM; in the data active means activation above about 12%;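 further: 0% = vehicle and 100% = full reference agonist response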
S1P1 ag = activates human S1P1, counter-screen for S1P4 agonists. shares compounds with S1P4 ag. S1P1 agonist cell-based assay, activation. activation, % at 4.98 µM. actives 4% (n = 740). AID 1563; in the data active means activation above about 21%;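 further: 0% = vehicle wells and 100% = reference agonist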
The depositor's hits bear a star; · = no result given.

SMILES	S1P4 ag	S1P4 antagonist	L major viab	MDM2 E3 inh	S1P3 antagonist	S1P4 ag conf	S1P1 ag
COc1ccc(O)c(C2=Nc3ccccc3N=C(c3ccco3)C2)c1	69*	-12	-2	-15	·	-3	3
COc1ccc(-n2nnnc2SCC(=O)Nc2cccc(C)n2)cc1OC	0	-13	-3	3	-52	·	·
CCC1(C(=O)OC)CCc2c(cc(OC)c3ccccc23)C1=O (configuration not stated)	13*	-23	·	-3	2	-3	0
CCCCC(=O)NC(=S)Nc1nnn(CCC)n1	179*	7	-9	-10	-18	-2	-6
O=C(CSC(=S)N1CCSCC1)c1ccccc1	53*	8	-13	-34	0	-2	1
O=C(NC(=S)NCC1CCCO1)c1ccco1 (configuration not stated)	14*	-5	1	-2	-1	0	0
Nc1cc(C(=O)c2ccccc2)ccc1[N+](=O)[O-]	3	3	1	-7	-2	·	·
CC(C)CC(C(=O)NC1CCCCC1)N(Cc1cccs1)C(=O)c1snc(C(N)=O)c1N (configuration not stated)	3	-17	16	-4	2	·	·
Cc1ccc(F)cc1NC(=O)CSc1ncccn1	0	-3	5	5	-11	·	·
COC(=O)c1ccc(C(C(=O)NC2CCCCC2)N(CCc2ccccc2)C(=O)Cc2cccs2)cc1 (configuration not stated)	1	-5	-6	4	-3	·	·
CCn1nnnc1SCC(=O)Nc1nnc(C(C)C)s1	-1	3	3	2	-21	·	·
CCCN(CCC)S(=O)(=O)c1ccc(C(=O)Nc2nc3c(s2)CCc2ccccc2-3)cc1	29*	-14	5	-13	6	-1	-7
Brc1ccc(-c2ccc(/C=N/Nc3nc4ccccc4[nH]3)o2)cc1	12*	13	80*	3	-3	8	24*
CN1C(=O)OC2(C)CCc3ccccc3C12C (configuration not stated)	22*	-16	-5	-6	22	-1	-2
CCOc1ccc(S(=O)(=O)n2c(C)nc3ccccc32)cc1	14*	-4	-3	-6	-11	-1	-7
Cn1cc(CCNCc2cn[nH]c2-c2ccc(-c3ccccc3)cc2)cn1	1	-9	·	-1	-14	·	·
CCN(N)C(=S)Nc1ccc(F)cc1	33*	4	-5	5	-1	-1	-8
COc1cccc(NC(C(=O)Nc2cccc(C(C)=O)c2)c2ccccc2)c1 (configuration not stated)	14*	-15	38	-13	-6	-2	2
Cc1cc(-n2c(=O)c(C#N)cc3c(=O)n4ccccc4nc32)no1	28*	-74	5	·	-99	20*	34*
CCC1CCCCN1C(=S)Nc1ccc(OC(F)F)cc1 (configuration not stated)	12*	0	-2	-4	-22	-2	-3
CN(C)c1ccc(N2C(=O)CC(Sc3ccccc3C(=O)O)C2=O)cc1 (configuration not stated)	11*	-1	0	-7	1	-1	-7
O=C(Nc1ccc2nc3n(c(=O)c2c1)CCCC3)c1cccc([N+](=O)[O-])c1	2	-15	17	1	-5	·	·
Cc1cc(Cl)ccc1OC(C)C(=O)Nc1ccc([N+](=O)[O-])cn1 (configuration not stated)	0	-18	46	-3	-3	·	·
O=C(CCN1CCc2ccccc2C1)Nc1ccccc1	-1	5	2	-17	2	·	·
C=CCn1c(SCC(=O)Nc2nnc(CC)s2)nnc1-c1ccco1	29*	-15	-6	-21	-9	-1	1
SMILES	S1P4 ag	S1P4 antagonist	L major viab	MDM2 E3 inh	S1P3 antagonist	S1P4 ag conf	S1P1 ag
Cc1ccc(C)c(N2CC(C(=O)O)CC2=O)c1 (configuration not stated)	3	-5	-6	-11	-21	·	·
CC(=O)OCC1(C)CN(c2ccccc2)N(C(=O)c2ccc(C(C)(C)C)cc2)C1=O (configuration not stated)	25*	3	1	-3	-3	-2	-5
Cn1cnnc1SCNC(=O)C(F)(F)F	1	10	3	-27	-16	·	·
COc1cccc(C2C3=C(CCCC3=O)NC3=C2C(=O)c2ccccc23)c1 (configuration not stated)	13*	-12	13	-3	-1	-2	-5
COc1ccc(-c2nc(-c3ccccc3)c(-c3cc([N+](=O)[O-])ccc3C)[nH]2)cc1O	0	-8	32	-18	·	·	·
COc1ccccc1NC(=O)c1c(NC(=O)c2ccco2)sc2c1CCC2	14*	-11	1	-9	18	0	-3
CC(=O)Nc1cc(C(=O)NCc2ccco2)ccc1Sc1ccc(F)cc1	3	-10	5	-10	8	·	·
CCc1cccc(CC)c1NC(=O)COC(=O)c1ccc2c(c1)S(=O)(=O)c1ccccc1C2=O	12*	-21	-7	-12	-2	-1	0
CC1(C)CC(=O)C(/C=N/c2ncccc2C(=O)O)=C(O)C1	0	0	-1	-18	·	·	·
Cn1cccc1C(=O)C(=O)Nc1cccc(Cl)c1Cl	20*	1	-3	-11	·	-1	1
O=C(N=C1SCC(=O)N1c1ccccc1Cl)c1ccccc1	0	-1	-4	-9	-4	·	·
CC(=O)c1cnc2sccn2c1=O	16*	-6	1	5	-24	-3	-4
Cc1nn(Cc2nnc(SCC(=O)Nc3cccc(C(F)(F)F)c3)n2C)c(C)c1[N+](=O)[O-]	56*	13	·	-5	-6	-2	-5
CCc1ccc(/C(C)=N/NC(=O)c2ccccn2)cc1	12*	6	6	-19	5	-3	-6
O=C(CSC(=S)N1CCOCC1)Nc1ncc2c(n1)CC(c1ccco1)CC2=O (configuration not stated)	0	-8	·	-10	-12	·	·
Cc1nc2cc(NC(=O)NCc3ccco3)ccc2o1	20*	-20	6	4	1	-2	3
O=c1cc(-c2ccco2)oc2ccc(Cl)cc12	2	-9	-7	-13	14	·	·
COc1cc(Br)cc(C=Nc2cccc(C(F)(F)F)c2)c1O	13*	-15	40	-8	-6	0	2
COC(=O)c1cnc(Oc2ccc(NC(=O)NC(=O)c3ccccc3Cl)cc2)cc1C(F)(F)F	2	4	·	-10	-3	·	·

High-throughput results as filed in PubChem.
